# Experimental data: article PMC3863817 (Scientific Reports, 2013)
# Tests used:
# KB cells = experiment: Measurement of cellular ATP levels; format: cell-based, human; details: positive control, 1 μM for 4 h
# Procedure, shortened: (§1)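 Cells plated at 2 × 10^5 per well and grown 1 day. They were exposed to 20 μM test compound for 4, 8, 16 or 24 h, or to rotenone (1 μM, 4 h) as positive control, at 37°C. KB cells were in folic acid-depleted RPMI-1640 and COS7 in DMEM, each with 10% FBS. Harvested cells were lysed in 1% TCA/4 mM EDTA for 20 min on ice, then Tris (pH 7.4). ATP was read with a bioluminescent kit on a chemiluminometer.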
# COS7 cells = experiment: Measurement of cellular ATP levels; format: cell-based, African green monkey; details: positive control, 1 μM for 4 h
# Procedure, shortened: as §1
compound,measurement,setting,value
C=C(C)[C@H]1Cc2c(ccc3c2O[C@@H]2COc4cc(OC)c(OC)cc4[C@@H]2C3=O)O1 [rotenone],"Cellular ATP level, in words",KB cells,induce a decrease in cellular ATP level
same,"Cellular ATP level, in words",COS7 cells,induce a decrease in cellular ATP level
